These results are taken from ChEMBL document CHEMBL4354865 (J Med Chem, 2020).

Series [1] has as its target T1, Indoleamine 2,3-dioxygenase 1 (Homo sapiens, UniProt P14902). Briefly: Inhibition of IDO1 in IFNgamma-stimulated human A375 cells assessed as reduction in L-Kyn level at 1 uM measured after 48 hrs by HPLC analysis relative to control. Put shortly: (§1)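 A375 cells, unstimulated or stimulated with recombinant human IFN-γ, were left untreated or treated with 1 µM compound for 48 h. L-Kyn was measured by HPLC and cell viability was assessed.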
Target sequence in this assay (P14902 whole entry, looked up): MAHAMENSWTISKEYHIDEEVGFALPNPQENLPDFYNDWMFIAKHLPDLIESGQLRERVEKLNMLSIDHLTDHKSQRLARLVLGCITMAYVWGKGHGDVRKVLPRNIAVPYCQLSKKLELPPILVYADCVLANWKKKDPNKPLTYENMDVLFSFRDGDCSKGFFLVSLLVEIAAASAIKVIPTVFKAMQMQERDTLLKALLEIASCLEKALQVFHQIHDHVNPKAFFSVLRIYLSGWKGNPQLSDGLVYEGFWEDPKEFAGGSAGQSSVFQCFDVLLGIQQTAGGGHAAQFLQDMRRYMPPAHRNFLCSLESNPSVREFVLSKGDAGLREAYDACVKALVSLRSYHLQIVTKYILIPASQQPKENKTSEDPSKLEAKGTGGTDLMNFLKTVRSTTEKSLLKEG

Series [2] in a line: Cytotoxicity against human A375 cells assessed as cell viability at 1 uM measured after 48 hrs by MTT assay relative to control. The note with it: read-out: Activity. The format is cell-based, A-375. The method in brief:
as §1

The subject of series [3] is Monocyte. Briefly: Cytotoxicity against human monocytes assessed as reduction in cell viability at 30 uM measured after 24 hrs by Annexin-V APC/7-AAD staining based flow cytometric analysis. The method in brief: (§2)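 Monocytes from healthy donors (n=3) and from PDAC patients (n=3) were treated for 24 h, with DMSO as control. Viability was normalized to untreated cells. Healthy-donor cells received a range of concentrations; PDAC cells received 30 µM.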

In series [4] the test system is Monocyte. Briefly: Cytotoxicity against PDAC patient derived monocytes assessed as reduction in cell viability at 30 uM measured after 24 hrs by Annexin-V APC/7-AAD staining based flow cytometric analysis. The following applies: human. The method in brief: as §2
The target of series [5] is T1, Indoleamine 2,3-dioxygenase 1. Briefly: Inhibition of IDO1 in IFNgamma-stimulated human A375 cells assessed as reduction in L-Kyn level measured after 48 hrs by HPLC analysis.
Target sequence in this assay (P14902 whole entry): as the sequence (P14902 whole entry, looked up) above
Series [6] can be described thus: Metabolic stability in CD-1 mouse liver microsomes assessed as parent compound remaining at 50 uM measured after 1 hr in presence of NADPH generating system by UV-LC/MS analysis. In kind it is ADME, Microsome. The note with it: read-out: Stability. The method in brief:
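Mouse liver microsomes activated with NADPH. Residual parent compound was measured after 1 h incubation.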

Series [7] deals with Tryptophan 2,3-dioxygenase (Mus musculus, UniProt P48776). Briefly: Inhibition of mouse TDO transfected in P815 cells assessed as reduction in L-Kyn level measured after 16 hrs by HPLC analysis. The format is cell-based. The method in brief: (§3)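 P815 mastocytoma cells stably expressing mouse IDO1 (P1.IDO1) or TDO (P1.TDO) were treated with serial dilutions for 16 h. L-Kyn secreted into the culture supernatant was quantified by HPLC, and an IC50 was determined in each line.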

A short description of series [8]: Drug metabolism in CD-1 mouse liver microsomes assessed as benzimidazole oxidation at 50 uM measured after 1 hr by LC-HRMS analysis. In kind it is ADME, Microsome.
The nature of series [9]: Inhibition of CYP450 in rat liver microsomes assessed as reduction in aminopyrine N-demethylase activity preincubated for 3 mins followed by NADPH addition and measured after 15 mins by iodometric titration method. In kind it is ADME. The note with it: rat, microsomes, 0.25 h. Put shortly:
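CYP inhibition read by aminopyrine N-demethylase activity, with IC50 determined from concentration–response curves. Ketoconazole (CYP3A inhibitor) served as reference.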

Series [10] has as its target T1, Indoleamine 2,3-dioxygenase 1. Briefly: Inhibition of IDO1 in IFNgamma-stimulated human MCF7 cells assessed as reduction in L-Kyn level measured after 48 hrs by HPLC analysis. In kind it is cell-based.
Target sequence in this assay (P14902 whole entry): as the sequence (P14902 whole entry, looked up) above
The nature of series [11]: Drug metabolism in CD-1 mouse liver microsomes assessed as oxidative N-dealkylation at 50 uM measured after 1 hr by LC-HRMS analysis. The format is ADME, Microsome.
Series [12] concerns the target T1, Indoleamine 2,3-dioxygenase 1. Briefly: Inhibition of IDO1 in IFNgamma-stimulated human DAN-G cells assessed as reduction in L-Kyn level measured after 48 hrs by HPLC analysis. In kind it is cell-based.
Target sequence in this assay (P14902 whole entry): as the sequence (P14902 whole entry, looked up) above
In series [13] the target is Indoleamine 2,3-dioxygenase 1 (Mus musculus, UniProt P28776). Briefly: Inhibition of mouse IDO1 transfected in P815 cells assessed as reduction in L-Kyn level measured after 16 hrs by HPLC analysis. The format is cell-based. The method in brief: as §3
Series [14] is described as follows: Metabolic stability in CD-1 mouse liver microsomes assessed as parent compound remaining at 50 uM measured after 1 hr in presence of NADPH by UV-LC/MS analysis.
The nature of series [15]: Chemical stability of the compound. In kind it is physicochemical.

Molecules are shown by their SMILES.

Indoleamine 2,3-dioxygenase 1 (Mus musculus, UniProt P28776), sequence (P28776 whole entry): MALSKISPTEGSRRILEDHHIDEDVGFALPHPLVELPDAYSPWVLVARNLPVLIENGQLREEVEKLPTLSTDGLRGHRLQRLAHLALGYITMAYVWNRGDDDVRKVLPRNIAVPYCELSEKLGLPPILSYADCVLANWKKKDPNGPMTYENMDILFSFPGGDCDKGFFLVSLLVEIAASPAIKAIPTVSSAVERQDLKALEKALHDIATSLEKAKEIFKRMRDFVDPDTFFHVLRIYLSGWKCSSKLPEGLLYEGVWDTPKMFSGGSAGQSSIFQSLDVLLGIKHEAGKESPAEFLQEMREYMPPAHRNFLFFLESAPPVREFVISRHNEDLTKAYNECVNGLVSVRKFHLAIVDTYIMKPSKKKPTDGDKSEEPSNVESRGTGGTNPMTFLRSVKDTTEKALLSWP
Tryptophan 2,3-dioxygenase, sequence (P48776 whole entry): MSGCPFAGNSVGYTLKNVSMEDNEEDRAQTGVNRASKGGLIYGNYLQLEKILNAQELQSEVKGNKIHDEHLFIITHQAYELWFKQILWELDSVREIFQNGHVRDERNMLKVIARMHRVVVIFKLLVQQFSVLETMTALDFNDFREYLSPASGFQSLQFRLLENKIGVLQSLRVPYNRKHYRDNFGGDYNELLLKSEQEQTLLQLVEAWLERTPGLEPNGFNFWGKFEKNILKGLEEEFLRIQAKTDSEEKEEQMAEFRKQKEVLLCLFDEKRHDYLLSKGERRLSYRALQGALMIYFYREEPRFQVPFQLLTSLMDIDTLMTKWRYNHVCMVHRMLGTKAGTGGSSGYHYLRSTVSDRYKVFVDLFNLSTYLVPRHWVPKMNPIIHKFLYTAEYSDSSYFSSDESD

Consider `N#Cc1ccc(C(=O)NCc2cccc(Cn3cnc4ccccc43)c2)cc1F`, for which the inhibition in series [1] is 32%. The viability at 48 h, 1 µM in [2] was 100%.

On to `CC(=O)NCC(=O)NCc1cccc(Cn2cnc3ccccc32)c1`, for which the inhibition in series [1] came out at 0%. For the same compound, in series [2], the viability at 48 h, 1 µM is 100%.

Regarding `O=C(OCc1cccc(Cn2cnc3ccccc32)c1)c1cc(Br)c[nH]1`, in series [1], the inhibition was 0%. Further, the viability at 48 h, 1 µM in [2] came to 100%.

With `O=C(NCc1cccc(Cn2cnc3ccccc32)c1)c1ccc(C(F)(F)F)cc1`, the inhibition in series [1] amounted to 81%. For the same compound, in series [2], the viability at 48 h, 1 µM amounted to 97%.

Turning to `O=C(CCN1CCOCC1)NCc1cccc(Cn2cnc3ccccc32)c1`, the inhibition in [1] was 0%. For the same compound, the viability at 48 h, 1 µM in series [2] came out at 100%.

Regarding `O=C(NCc1cccc(Cn2cnc3ccccc32)c1)c1ccc[nH]1`, in series [1], the inhibition was 72%. In series [2], the viability at 48 h, 1 µM was found to be 94%.

Take `NS(=O)(=O)NCCNc1nonc1C(=NO)Nc1ccc(F)c(Br)c1` [EPACADOSTAT]: the Activity entry with Monocyte [3] and with Monocyte [4] was “Non-Toxic” each time. For the same compound, the viability at 48 h, 1 µM in series [2] turned out to be 97%.

Take `O=C(NCc1cccc(Cn2cnc3ccccc32)c1)c1ccco1`: in series [1], the inhibition was found to be 25%. Further, the viability at 48 h, 1 µM in series [2] came out at 100%.

`O=C(NCc1cccc(Cn2cnc3ccccc32)c1)c1ccc(Br)cc1`: the IC50 in [5] turned out to be 134 nM. The inhibition in series [1] was found to be 98%. Further, the viability at 48 h, 1 µM in [2] was 96%.

With `Cc1ccc2[nH]c(C(=O)NCc3cccc(Cn4cnc5ccccc54)c3)cc2c1`, in series [5], the half-inhibitory concentration (IC50) was 636 nM. The inhibition in [1] was determined as 90%. For the same compound, the viability at 48 h, 1 µM in series [2] was 99%.

In the case of `N#Cc1ccc(C(=O)NCc2cccc(Cn3cnc4ccccc43)c2)c(F)c1`, the inhibition in [1] turned out to be 37%. Further, the viability at 48 h, 1 µM in [2] is 99%.

Take `O=C(NCc1cccc(Cn2cnc3ccccc32)c1)c1cc2ccccc2s1`: the inhibition in [1] came out at 77%. Also, the viability at 48 h, 1 µM in series [2] is 88%.

In the case of `O=C(CNC(=O)c1ccccc1)NCc1cccc(Cn2cnc3ccccc32)c1`, the inhibition in series [1] stood at 13%. In addition, in series [2], the viability at 48 h, 1 µM worked out at 99%.

Take `N#Cc1ccc(C(=O)NCc2cccc(Cn3cnc4ccccc43)c2)cc1`: the IC50 in series [5] is 90 nM; in [7] it was 32300 nM; in series [10], 110 nM; in series [12], 1940 nM; in [13], 112 nM. The remaining at 1 h, 50 µM in series [6] and in series [14] was 59% in each case. The Drug metabolism entry in [8] and in [11] was “Metabolite_Detected” in each case. Also, the “inhibition (INH)” value in series [9] is listed as “Not Active”. Moreover, in [1], the inhibition stood at 88%. Besides, in series [2], the viability at 48 h, 1 µM turned out to be 100%.

Consider `O=C(NCc1cccc(Cn2cnc3ccccc32)c1)c1cc2cc(O)ccc2[nH]1`, for which, in series [5], the half-maximal inhibitory concentration (IC50) was 781 nM. The inhibition in [1] was determined as 71%. Besides, the viability at 48 h, 1 µM in series [2] came to 99%.

Consider `O=C(NCc1cccc(Cn2cnc3ccccc32)c1)c1nc2ccccc2[nH]1`, for which the half-maximal inhibitory concentration (IC50) in series [5] amounted to 407 nM. The inhibition in series [1] was 83%. In addition, the viability at 48 h, 1 µM in series [2] came out at 100%.

With `O=C(NCc1cccc(Cn2cnc3ccccc32)c1)c1ccc(Cl)cc1`, the IC50 in [5] is 477 nM. Moreover, the inhibition in series [1] was 99%. In addition, the viability at 48 h, 1 µM in [2] turned out to be 96%.

As to `NCCCC(=O)NCc1cccc(Cn2cnc3ccccc32)c1`, the inhibition in series [1] amounted to 0%. Further, the viability at 48 h, 1 µM in series [2] worked out at 100%.

`COc1ccc2[nH]c(C(=O)NCc3cccc(Cn4cnc5ccccc54)c3)cc2c1`: the viability at 48 h, 1 µM in series [2] was determined as 55%.

In the case of `O=C(NCc1cccc(Cn2cnc3ccccc32)c1)c1cccs1`, the inhibition in [1] is 62%. For the same compound, in [2], the viability at 48 h, 1 µM is 98%.

With `O=C(NCc1cccc(Cn2cnc3ccccc32)c1)c1ccc(F)cc1`, the IC50 in series [5] came to 961 nM. Moreover, in series [1], the inhibition is 88%. In [2], the viability at 48 h, 1 µM turned out to be 89%.

As to `Cc1cc(C(=O)NCc2cccc(Cn3cnc4ccccc43)c2)ccc1C#N`, the inhibition in series [1] came out at 44%. Moreover, the viability at 48 h, 1 µM in series [2] was 94%.

In the case of `O=C(NCc1cccc(Cn2cnc3ccc(Br)cc32)c1)c1cc(Br)c[nH]1`, the half-inhibitory concentration (IC50) in series [5] came out at 19 nM. The Stability result in [15] is on record as “Unstable”. Besides, the inhibition in [1] was 98%. For the same compound, the viability at 48 h, 1 µM in series [2] was 99%.

For the compound `O=C(NCc1cccc(Cn2ccc3ccccc32)c1)c1cc(Br)c[nH]1`, the inhibition in [1] was found to be 0%. Besides, in series [2], the viability at 48 h, 1 µM is 100%.

As for `O=C(NCc1cccc(Cn2cnc3ccccc32)c1)c1cc2ccccc2o1`, the IC50 in [5] came out at 413 nM. Moreover, the inhibition in [1] was 91%. Besides, the viability at 48 h, 1 µM in series [2] was 100%.

Turning to `Cc1ccc(C(=O)NCc2cccc(Cn3cnc4ccccc43)c2)cc1`, the 50% inhibitory concentration (IC50) in series [5] is 327 nM. The inhibition in series [1] is 88%. Further, in [2], the viability at 48 h, 1 µM came out at 94%.

With `O=C(Cc1ccc2c(c1)OCO2)NCc1cccc(Cn2cnc3ccccc32)c1`, the inhibition in series [1] came to 5%. Further, the viability at 48 h, 1 µM in [2] was 96%.

Consider `O=C(NCc1cccc(Cn2cnc3ccccc32)c1)c1ccccc1`, for which, in series [1], the inhibition amounted to 32%. Also, the viability at 48 h, 1 µM in series [2] came out at 98%.
